Experimental data reported in ChEMBL document CHEMBL3259568 (Bioorg Med Chem, 2014).

How the values were obtained:
Rattus norvegicus [1] = experiment: Ulcerogenic activity in albino rat stress model assessed as ulcer index at 10 mg/kg, po after 7 hrs; format: toxicity, organism-based; design: dose 10 mg/kg, route oral; settings: in vivo
How it was run: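 Albino rats of either sex (170–250 g), six per group, starved 48 h with water, dosed orally 10 mg/kg in sodium CMC; killed 7 h later. Stomach opened along greater curvature and everted; lesions counted in five size classes (pinpoint to >4 mm) to give ulcer index, reported as min–max range.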

Rattus norvegicus [2] = experiment: Antipyretic activity in albino rat assessed as decrease in yeast-induced pyrexia by measuring temperature index at 10 mg/kg, po measured over 5 hrs by telethermometer (reference value: 1.04 degC); format: functional
How it was run: (§1)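 Male albino rats (170–230 g) given s.c. 2.5 ml 20% aqueous baker's yeast; rectal temperature by telethermometer before and at 18 h (taken as 0 h). Rats with 1–2 °C rise, six per group, dosed orally 30 min later (control 1 ml 0.5% sodium CMC). Temperature recorded hourly to 5 h; temperature index = sum of mean changes from 0 h.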

Rattus norvegicus [3] = experiment: Antipyretic activity in albino rat assessed as yeast-induced pyrexia at 10 mg/kg, po measured at 4 hrs by telethermometer (reference value: 38 degC); format: functional; how it was run: as §1
Rattus norvegicus [4] = experiment: Antipyretic activity in albino rat assessed as yeast-induced pyrexia at 10 mg/kg, po measured at 1 hr by telethermometer (reference value: 38.26 degC); format: functional; how it was run: as §1
Rattus norvegicus [5] = experiment: Antipyretic activity in albino rat assessed as yeast-induced pyrexia at 10 mg/kg, po measured at 5 hrs by telethermometer (reference value: 37.89 degC); format: functional; how it was run: as §1
Mus musculus [6] = experiment: Acute toxicity in albino mouse assessed as mortality at 2000 mg/kg, po measured continuously for 3 hrs followed by every 30 mins for next 3 hrs up to 24 hrs; format: organism-based; design: dose 2000 mg/kg, route oral; settings: in vivo
How it was run: (§2)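 OECD guideline test. Albino mice of either sex, 20–25 g, six per group, fasted 24 h with water ad libitum. Compounds suspended in 0.5% aqueous sodium CMC and given orally in increasing doses of 10, 20, 100, 200, 1000 and 2000 mg/kg b.w. Animals watched continuously for 3 h for general behavioural, neurological and autonomic profiles, then every 30 min for 3 h, then up to 24 h or until death.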

Mus musculus [7] = experiment: Analgesic activity in albino mouse assessed as protection against glacial acetic acid-induced writhing at 10 mg/kg, po administered 0.5 hrs followed by glacial acetic acid challenge measured for 15 mins relative to control; format: functional
How it was run: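 Mice (20–25 g) pre-screened 24 h earlier with i.p. 10 ml/kg 0.6% glacial acetic acid; only responders used. Oral dosing as suspension in 0.5% sodium CMC 30 min before acetic acid challenge. Writhing episodes counted for 15 min; group means versus vehicle control; ANOVA with Dunnett test.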

Mus musculus [8] = experiment: Acute toxicity in albino mouse assessed as effect on neurological profile at 2000 mg/kg, po measured for 3 hrs; format: organism-based; design: dose 2000 mg/kg, route oral; settings: in vivo; how it was run: as §2
Mus musculus [9] = experiment: Acute toxicity in albino mouse assessed as effect on autonomic profile at 2000 mg/kg, po measured for 3 hrs; format: organism-based; design: dose 2000 mg/kg, route oral; settings: in vivo; how it was run: as §2
Rattus norvegicus [10] = experiment: Acute antiinflammatory activity in albino rat assessed as inhibition of carrageenan-induced paw edema at 10 mg/kg, po administered 1 hr followed by carrageenan challenge measured at 2 hrs by plethysmometric analysis relative to control; format: functional
How it was run: (§3)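 Male albino rats (170–220 g), fasted ≥12 h with water, six per group. Oral dosing in 0.5% sodium CMC (control 1 ml vehicle), then 1 h later subplantar 0.05 ml of 1% carrageenan into left hind footpad. […] Mean ± SEM, ANOVA/Dunnett.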

Rattus norvegicus [11] = experiment: Antipyretic activity in albino rat assessed as yeast-induced pyrexia at 10 mg/kg, po measured at 3 hrs by telethermometer (reference value: 38.11 degC); format: functional; how it was run: as §1
Mus musculus [12] = experiment: Acute toxicity in albino mouse assessed as effect on general behavioral profile at 2000 mg/kg, po measured for 3 hrs; format: organism-based; design: dose 2000 mg/kg, route oral; settings: in vivo; how it was run: as §2
Rattus norvegicus [13] = experiment: Antipyretic activity in albino rat assessed as yeast-induced pyrexia at 10 mg/kg, po measured at 2 hrs by telethermometer (reference value: 38.20 degC); format: functional; how it was run: as §1
[14] = molecular target: T1, Prostaglandin G/H synthase 1 (Ovis aries) (UniProt P05979); experiment: Inhibition of ovine COX1 peroxidase activity assessed as reduction of PGG2 to PGH2 by measuring oxidized TMPD level at 10 ug/ml by colorimetric assay relative to control
T1 sequence (whole entry): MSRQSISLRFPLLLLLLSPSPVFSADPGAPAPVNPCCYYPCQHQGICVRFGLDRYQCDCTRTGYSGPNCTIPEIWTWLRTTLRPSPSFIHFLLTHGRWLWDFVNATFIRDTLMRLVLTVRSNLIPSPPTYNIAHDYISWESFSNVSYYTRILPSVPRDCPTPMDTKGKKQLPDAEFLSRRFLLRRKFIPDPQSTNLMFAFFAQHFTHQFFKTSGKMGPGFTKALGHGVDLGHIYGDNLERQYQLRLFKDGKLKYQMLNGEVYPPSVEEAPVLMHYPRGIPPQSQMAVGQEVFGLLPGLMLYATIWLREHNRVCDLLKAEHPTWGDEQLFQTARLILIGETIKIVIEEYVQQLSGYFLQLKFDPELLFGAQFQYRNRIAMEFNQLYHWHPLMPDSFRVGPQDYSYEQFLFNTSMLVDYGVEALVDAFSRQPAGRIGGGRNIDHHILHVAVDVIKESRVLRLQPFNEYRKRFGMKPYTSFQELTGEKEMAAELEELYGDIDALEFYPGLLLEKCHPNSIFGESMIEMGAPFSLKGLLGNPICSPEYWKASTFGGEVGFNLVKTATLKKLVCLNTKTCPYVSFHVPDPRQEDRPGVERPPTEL

Rattus norvegicus [15] = experiment: Acute antiinflammatory activity in albino rat assessed as inhibition of carrageenan-induced paw edema at 10 mg/kg, po administered 1 hr followed by carrageenan challenge measured at 4 hrs by plethysmometric analysis relative to control; format: functional; how it was run: as §3
[16] = molecular target: T2, Prostaglandin G/H synthase 1 (Ovis aries, UniProt P05979); experiment: Inhibition of ovine COX1 peroxidase activity assessed as reduction of PGG2 to PGH2 by measuring oxidized TMPD level by colorimetric assay
T2 sequence (P05979 whole entry): T1 sequence (whole entry)

SMILES	UI (Rattus norvegicus [1])	T (Rattus norvegicus [2]) [°C]	T (Rattus norvegicus [3]) [°C]	T (Rattus norvegicus [4]) [°C]	T (Rattus norvegicus [5]) [°C]	Activity (Mus musculus [6])	Activity (Mus musculus [7]) [%]	Activity (Mus musculus [8])	Activity (Mus musculus [9])	inhibition in vivo at 10 mg/kg (Rattus norvegicus [10]) [%]	T (Rattus norvegicus [11]) [°C]	Activity (Mus musculus [12])	T (Rattus norvegicus [13]) [°C]	inhibition [14] [%]	inhibition in vivo at 10 mg/kg (Rattus norvegicus [15]) [%]	IC50 [16] [µM]
CC(C(=O)O)c1ccc(-c2ccccc2)c(F)c1 (stereo not drawn) [FLURBIPROFEN]	5.9	–	–	–	–	–	–	–	–	–	–	–	–	–	–	–
CN1CCN(Cn2nc(Cc3ccccc3Nc3c(Cl)cccc3Cl)oc2=S)CC1	2.3	2.81	37.44	37.72	37.2	Non-toxic	77.6	Non-toxic	Non-toxic	65.1	37.8	Non-toxic	37.94	35.2	64.5	> 50
S=c1oc(Cc2ccccc2Nc2c(Cl)cccc2Cl)nn1CN1CCNCC1	–	–	–	–	–	Non-toxic	75.9	Non-toxic	Non-toxic	51.4	–	Non-toxic	–	43.2	56.5	> 50
S=c1oc(Cc2ccccc2Nc2c(Cl)cccc2Cl)nn1CNc1cccc(Cl)c1	2.1	5.4	37.8	38.9	37.2	Non-toxic	82.2	Non-toxic	Non-toxic	71.8	38.1	Non-toxic	38.6	25	74.4	> 50
CC1CCN(Cn2nc(Cc3ccccc3Nc3c(Cl)cccc3Cl)oc2=S)CC1	–	–	–	–	–	Non-toxic	–	Non-toxic	Non-toxic	36.9	–	Non-toxic	–	–	33.8	–
CC1CCCCN1Cn1nc(Cc2ccccc2Nc2c(Cl)cccc2Cl)oc1=S (stereo not drawn)	–	–	–	–	–	Non-toxic	–	Non-toxic	Non-toxic	39.4	–	Non-toxic	–	–	36.6	–
S=c1oc(Cc2ccccc2Nc2c(Cl)cccc2Cl)nn1CN1CCCCC1	–	–	–	–	–	Non-toxic	74.1	Non-toxic	Non-toxic	48.3	–	Non-toxic	–	30.9	45.9	> 50
